Rows were chosen to be rich in hits. Some 2.8% of all compounds tested hit in one or more screens of this group.
NPY Y2 blocker = NPY-Y2 receptor antagonists, primary screen, cell-based | NPY-Y2 expressing cells, antagonist mode | 140,000 tested, 0.99% active | inhibition, % at 2.7 µM | AID 793, 2007; in the data active means inhibition above about 17%;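 further: 0% = vehicle with agonist challenge and 100% = reference antagonist with challenge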
Target sequence (P49146 whole entry, looked up): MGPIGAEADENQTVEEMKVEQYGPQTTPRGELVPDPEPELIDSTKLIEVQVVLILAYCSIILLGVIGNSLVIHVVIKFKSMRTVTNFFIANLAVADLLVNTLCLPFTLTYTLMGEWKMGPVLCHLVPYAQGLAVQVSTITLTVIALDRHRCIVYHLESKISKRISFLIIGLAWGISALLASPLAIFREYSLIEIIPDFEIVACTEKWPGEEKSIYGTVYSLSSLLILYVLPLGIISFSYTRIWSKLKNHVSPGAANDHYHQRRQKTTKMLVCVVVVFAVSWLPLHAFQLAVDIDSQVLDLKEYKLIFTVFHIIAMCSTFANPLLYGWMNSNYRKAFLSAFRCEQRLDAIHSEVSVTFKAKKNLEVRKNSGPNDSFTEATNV
EP2 antag = human EP2 receptor antagonists, primary screen, TR-FRET cAMP, C6 glioma cells | 260,000 tested, 0.52% active | C6 glioma cells expressing human EP2; cells stimulated with saturating PGE2 | inhibition, % at 25 µM;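 active means percent inhibition above 40 after rounding to a whole number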;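 further: rat C6 glioma host cells with rolipram phosphodiesterase inhibitor present; the protocol text gives 20 µM as final concentration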
NPY-Y1 antag = NPY-Y1 receptor antagonists, primary screen, cell-based; Neuropeptide Y receptor type 1 (Homo sapiens), P25929; HEK293-CNG Y1 cells, membrane potential fluorescence; NPY at EC95, then isoproterenol; inhibition, % at 3.6 µM; 200,000 tested, 1% active; AID 1040, 2008;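 active means inhibition above the campaign mean inhibition of all tested compounds plus 3 SD, cut at about 20% in these data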;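 further: 0% = DMSO wells given NPY plus isoproterenol and 100% = isoproterenol alone without NPY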
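System: HEK293 cells with Y1 receptor plus CNG channel / Probe or stimulus: NPY 25 nM then isoproterenol 1 µM plus Ro 20-1724 25 µM / Compound: one concentration, 3.6 µM, in 0.4% DMSO / Schedule: compound incubation 1 h at room temperature, readout 45 min post-stimulation / Measured by: membrane potential fluorescence / Read-out: % inhibition of NPY effect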
NPY-Y1 PAM-ag = NPY-Y1 receptor potentiators or agonists, primary screen, cell-based. Neuropeptide Y receptor type 1 (Homo sapiens), P25929. NPY-Y1 expressing cells, potentiator/agonist activation. activation, % at 3.6 µM. 220,000 tested, 0.37% active. AID 1304, 2008; in the data active means activation above about 33%, passing the limit was not always enough;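 further: cells stimulated with NPY at EC10 then isoproterenol at EC100; 0% = low agonist plus stimulus and 100% = saturating agonist plus stimulus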
EP2 mod = EP2 receptor modulators, cAMP readout, primary screen, cell-based, HTRF cAMP, PGE2 stimulation; EP2-expressing cells, cAMP HTRF FRET, PGE2 co-stimulation; induction, % at 25 µM; 260,000 tested, 0.83% active; AID 940, 2007;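 active means compounds whose cAMP rise, as percent of the full-agonist control response, exceeds 60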;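 further: rat C6 glioma line stably carrying human EP2 under a CMV promoter; the protocol text gives 20 µM as final concentration; 100% = response of wells given 1 µM PGE2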
NPY-Y2 PAM-ag = NPY-Y2 potentiators or agonists, primary screen, cell-based | activation, % at 3.6 µM | cells expressing NPY-Y2, potentiator/agonist read-out | Neuropeptide Y receptor type 2 (Homo sapiens), P49146 | 220,000 tested, 0.45% active; in the data active means activation above about 27%;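 further: cells stimulated with NPY near EC25 plus isoproterenol at EC100; 0% = vehicle plus submaximal agonist and 100% = vehicle plus saturating agonist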
* marks the source's active call; other numbers are inactive results; nt = no result shown.

SMILES | NPY Y2 blocker | EP2 antag | NPY-Y1 antag | NPY-Y1 PAM-ag | EP2 mod | NPY-Y2 PAM-ag
CCOC(=O)c1c(-c2ccccc2)oc2ccc(OCC(=O)O)cc12 | nt | 11 | nt | -9 | 68* | -11
CN(C)C[C@H]1CCC2=C(C1=O)C(c1ccc(Cl)c(Cl)c1)C1=C(CC[C@H](CN(C)C)C1=O)O2 | nt | 55* | nt | nt | -12 | nt
COc1ccc(C(=O)c2coc3ccc(O)c(CN4CCCCC4)c23)cc1 | 25* | 14 | 20* | -87 | 4 | -34
CCC(=O)c1cn(CC(=O)N2CCC(C)CC2)c2ccccc12 | nt | 2 | nt | nt | -35 | nt
CC(C)(C)c1nc(SCC(=O)c2ccc(F)cc2)c2ccccc2n1 | nt | 7 | nt | nt | 69* | nt
C/C(=C\C(=O)c1ccc(Br)cc1)NCc1ccccc1 | 9 | 9 | 5 | -11 | 22 | -5
Cc1cc(Cl)ccc1Nc1sc(C(=O)c2cc3cc(Cl)ccc3o2)c(N)c1C#N | nt | 51* | nt | nt | -16 | nt
COc1ccccc1NC(=O)Nc1nn(C)c2cccc(OC)c12 | nt | 12 | nt | -5 | 75* | -10
CC(Oc1ccccc1)c1ccnn1S(=O)(=O)c1ccccc1 (centres undefined) | 5 | 10 | 5 | 12 | 27 | 9
CC(=O)Nc1ccc(S(=O)(=O)N(Cc2ccccc2)c2ccccc2F)cc1 | nt | 7 | 2 | 4 | 64* | -16
CC(CNCc1ccc2c(c1)OCO2)NCc1ccc2c(c1)OCO2 (centres undefined) | 19* | 15 | 24* | -37 | 21 | -20
CCc1ccc(C(C(=O)NC2CCCC2)N(Cc2ccco2)C(=O)c2ccco2)cc1 (centres undefined) | nt | 10 | nt | nt | 40 | nt
O=C(Cc1cccs1)N(Cc1cccs1)C1(C(=O)NC2CCCC2)CCCCC1 | 50* | 9 | 51* | -16 | 34 | -11
O=C1C2=C(Nc3cc([N+](=O)[O-])ccc3N2)O[C@@H]1c1c[nH]c2ccc(COc3ccccc3)cc12 | nt | 60* | nt | nt | 9 | nt
Cn1nc(C(F)(F)F)c(-c2cccc(C(F)(F)F)c2)c1NC(=O)Nc1ccc(F)cc1 | nt | 11 | nt | 111* | -30 | 102*
O=C(NCCO)C1CCCN(S(=O)(=O)c2ccc(Cl)cc2)C1 (centres undefined) | nt | 10 | nt | nt | -6 | nt
Cc1ccc(NC(=O)c2ccc(F)cc2F)cc1 | nt | 11 | nt | nt | nt | nt
CCN(CC)C(=O)c1c(-c2ccccc2)oc2ccc(OC)cc12 | 5 | 10 | 6 | -9 | 64* | -6
CCOc1ccc(/C=c2\sc3nc(-c4ccco4)nn3c2=O)cc1OCC | 1 | 8 | 8 | -3 | 75* | 0
C=CCNC(=O)C1CCN(c2nc(OC)nc(OC)n2)CC1 | nt | 4 | nt | nt | 0 | nt
COc1cccc(-n2nnc3c(=O)n(Cc4cccc(C)c4)cnc32)c1 | nt | 10 | nt | nt | nt | nt
CCN1CCN(c2ccc(NC(=O)c3ccccc3F)cc2)CC1 | nt | 59* | nt | nt | -41 | nt
CC(O)c1c(OCc2ccccc2)ncnc1OCc1ccccc1 (centres undefined) | 3 | 3 | 33* | -27 | -9 | -14
CC1(C)C([N+](=O)[O-])C(c2ccc(F)cc2)NC(c2ccc(F)cc2)C1[N+](=O)[O-] (centres undefined) | nt | 4 | nt | -9 | -3 | -14
COc1ccc(-c2nc(S(=O)(=O)c3ccc(C)cc3)c(N3CCCCC3)o2)cc1OC | nt | 4 | nt | nt | 12 | nt
SMILES | NPY Y2 blocker | EP2 antag | NPY-Y1 antag | NPY-Y1 PAM-ag | EP2 mod | NPY-Y2 PAM-ag
COC(=O)Cn1cnc2sc(C)c(-c3ccc(Cl)cc3)c2c1=O | nt | 14 | nt | nt | 26 | nt
Cc1cc(C(=O)NCC(=O)OCC(=O)N(C2CCCCC2)C2CCCCC2)ccc1[N+](=O)[O-] | -4 | 4 | -1 | 9 | 63* | 9
Cc1ccc(-n2c(C)nc3oc4ccccc4c(=O)c3c2=O)cc1 | 3 | 16 | 9 | 7 | 16 | -2
Cc1ccccc1C1(O)CCN(C(=O)c2cc(-c3ccccn3)n[nH]2)CC1 | nt | 6 | nt | nt | -29 | nt
Clc1ccc(-c2nc3ccccc3n2OCc2ccccc2)cc1 | 0 | 2 | 6 | -12 | 63* | -8
CCOCC(=O)Nc1ccccc1C(=O)OCC | 3 | 4 | 3 | 8 | 23 | -4
